Results filed as inconclusive are left out.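 Rule for the calls, unless noted: active = RAM network inhibition above 8.4% in each of two replicates, 3 SD over the compound average; inconclusive = above 8.4% inhibition in only one replicate; inactive = 8.4% inhibition or less in each replicate.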
How the values were obtained:
[1] = S. cerevisiae growth inhibition in permissive medium (OD615), pilot counter-assay for S. cerevisiae lifespan shortening project, permissive growth control (AID 705;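 active = growth inhibition above 25% in both replicates, a cutoff set 3 SD above the mean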); settings: OD615, 24 h, at 10 µM, active compounds read high
Outline: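 System: engineered DeaD yeast; Medium: permissive raffinose/galactose medium; Compound dosing: 10 µM single dose, 0.25% DMSO; Incubation: 4 h cell pre-growth, 24 h exposure at 30 °C; Technique: OD at 615 nm; Evaluation: growth inhibition from lowered OD615 after 24 h.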

[2] = S. cerevisiae growth inhibition in restrictive medium, OD615, pilot screen, restrictive growth control, yeast lifespan reduction project (AID 706;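 active = growth inhibition above a set limit, 3 SD over mean compound inhibition, in both replicates, cut at about 43% in these data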;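 note: modified DeaD lifespan yeast strain shifted to restrictive glucose medium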); settings: OD615, 48 h, at 10 µM, active compounds read high
Outline: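 Material: modified S. cerevisiae; buffer or medium: CSMM-D glucose medium; doses: one concentration, 10 µM final, 0.25% DMSO; incubation: 48 h compound exposure at 30 °C; detection: optical density at 615 nm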

[3] = doxorubicin toxicity protection in MRP-1 cells – H69AR cells, CellTiter-Glo, duplicate, MRP-1 activator project, pilot screen (AID 807;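 active = viability increase at or above a cutoff of the median across tested compounds plus 3 SD, cut at about 8.5% in these data, passing the limit was not always enough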;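 note: compound pretreatment 18-22 h then 72 h combined with doxorubicin; 0% = doxorubicin alone and 100% = vehicle without doxorubicin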); settings: H69AR viability with doxorubicin, CellTiter-Glo luminescence; at 10 µM; active compounds read high
[4] = viability of HCT116 without oncogenic beta-catenin – human colon tumor cells, pilot screen (AID 823;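 active = cell viability at or below a set limit in both duplicate runs, the limit being the all-compound median minus 4 SD, cut at about 23% in these data, passing the limit was not always enough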;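 note: 0% = wells killed by 20 µM Hyamine and 100% = untreated DMSO cell wells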); settings: HCT116 beta-catenin knockout viability, CellTiter-Glo, 60 h; at 10 µM; active compounds read low
[5] = viability of PTEN-null HCT116 cells – cell-based, HCT116 clonal line, CellTiter-Glo, pilot screen (AID 824;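 active = viability at or below 27.92% in each of two runs, the all-compound median minus 4 SD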;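 note: 0% = 20 µM Hyamine control and 100% = vehicle cell control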); settings: HCT116 PTEN-deleted viability, 60 h, at 10 µM, active compounds read low
[6] = RAM pathway blockade in budding yeast – dse1pr::URA3 reporter, 5-FOA selection, pilot screen (AID 869;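 active = inhibition over a set limit, the all-compound mean plus 3 SD, in both replicate runs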;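 note: 0% = DMSO wells with no growth and 100% = 10 µM 1-NA-PP1 with full growth; RAM network block rescues cells from 5-FOA so hits raise OD615 growth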); settings: S. cerevisiae dse1pr::URA3 5-FOA growth, OD615, 2 d; at 10 µM; active compounds read high; strain carries analog-sensitive mutant Cbk1 kinase
[7] = RAM signaling pathway blockade in yeast – S. cerevisiae, Pdr1DBD-CYC8 efflux-inhibited sensitized strain, primary screen (AID 1298);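 note: 0% = DMSO untreated cells without growth and 100% = 10 µM 1-NA-PP1 full growth; higher means more yeast growth rescued from 5-FOA killing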; settings: S. cerevisiae cbk1-as DSE1-URA3 strain, 5-FOA growth OD615, 2 d; at 50 µM; active compounds read high

CCCNc1nc2c(c(=O)[nH]c(=O)n2C)n1Cc1ccc(F)cc1
inactive: growth inhibition [1] -1.32% | growth inhibition [2] -1.12% | viability increase [3] -2% | viability [4] 104% | viability [5] 92.9% | inhibition [6] 0.945% | RAM network inhibition [7] 0.57%

COc1ccc(C2C(C(=O)N3CC(C)CC(C)C3)c3ccccc3C(=O)N2C)cc1 (centres undefined)
inactive: growth inhibition [1] -10.8% | growth inhibition [2] -4.94% | viability increase [3] -1.09% | viability [4] 96.7% | viability [5] 93% | inhibition [6] 0.305% | RAM network inhibition [7] 0.47%

CC(C)N1C(=O)C2C(c3ccccc3O)NC(C)(C(=O)O)C2C1=O (centres undefined)
inactive: growth inhibition [1] 7.56% | growth inhibition [2] 5.16% | viability increase [3] -0.38% | viability [4] 101% | viability [5] 104% | inhibition [6] 0.765% | RAM network inhibition [7] 1.54%

COc1ccc(OC)c(NC(=O)c2cnc3n(c2=O)CCS3)c1
inactive: growth inhibition [1] -1.9% | growth inhibition [2] -0.45% | viability increase [3] -1.5% | viability [4] 100% | viability [5] 95.9% | inhibition [6] 2.48% | RAM network inhibition [7] 7.21%

CC(=O)Nc1cc(-c2nn3c(C)nnc3s2)ccc1C
inactive: growth inhibition [1] 3.93% | growth inhibition [2] 1.4% | viability increase [3] -0.1% | viability [4] 98.7% | viability [5] 90.3% | inhibition [6] 3.41% | RAM network inhibition [7] 3.72%

CCOC(=O)c1ccc(NC(=O)CSc2nnc(Cn3c(=O)sc4ccccc43)n2C)cc1
inactive: growth inhibition [1] -8.11% | growth inhibition [2] 12% | viability increase [3] -2.6% | viability [4] 94.1% | viability [5] 88.5% | inhibition [6] 0.665% | RAM network inhibition [7] 3.59%

CN1CCN(CCCNC(=O)c2cc3c(=O)n(C)c4ccccc4c3s2)CC1
inactive: growth inhibition [1] 0.78% | growth inhibition [2] -4.68% | viability increase [3] -7.62% | viability [4] 53.1% | viability [5] 45.6% | inhibition [6] 0.835% | RAM network inhibition [7] 1.14%

COc1ccccc1N1C(=O)N(C(C)=O)C2C1Nc1ccccc1N2C (centres undefined)
inactive: growth inhibition [1] -2.22% | growth inhibition [2] -10% | viability increase [3] -5.51% | viability [4] 78.2% | viability [5] 86.5% | inhibition [6] 1.71% | RAM network inhibition [7] 4.65%

COc1ccccc1-c1c(C)nn2c(NCCN3CCCC3)cc(C)nc12
inactive: growth inhibition [1] -3.48% | growth inhibition [2] 0.235% | viability increase [3] -1.54% | viability [4] 87.1% | viability [5] 92.6% | inhibition [6] 0.815% | RAM network inhibition [7] 2.33%

Cc1ccccc1-c1nc(CN2CCC(C(=O)N3CCN(c4ccccn4)CC3)CC2)c(C)o1
inactive: growth inhibition [1] -7.71% | growth inhibition [2] -18.8% | viability increase [3] -5.67% | viability [4] 61.6% | viability [5] 67.7% | inhibition [6] 1.33% | RAM network inhibition [7] -0.47%

COc1cc(C2NC(=O)NC(C)=C2C(=O)OC2CCCCC2)cc(Br)c1O (centres undefined)
inactive: growth inhibition [1] -9.15% | growth inhibition [2] -9.77% | viability increase [3] 0.18% | viability [4] 82.1% | viability [5] 77.3% | inhibition [6] 0.33% | RAM network inhibition [7] 8.82%

O/N=C(/Cc1ccccn1)c1ccccc1
inactive: growth inhibition [1] -1.64% | growth inhibition [2] 7.06% | viability increase [3] -1.19% | viability [4] 101% | viability [5] 101% | inhibition [6] 1.97% | RAM network inhibition [7] 0.22%

COCCNC(=O)CS(=O)Cc1nc(-c2ccc(OC)cc2)oc1C (centres undefined)
inactive: growth inhibition [1] -9.42% | growth inhibition [2] -4.61% | viability increase [3] 0.42% | viability [4] 103% | viability [5] 95.2% | inhibition [6] 1.11% | RAM network inhibition [7] 0.85%

NC(=O)CSc1nnc(Cn2c(=O)sc3ccccc32)n1CCc1ccccc1
inactive: growth inhibition [1] 1.14% | growth inhibition [2] 26.2% | viability increase [3] -1.54% | viability [4] 101% | viability [5] 94.2% | inhibition [6] 0.275% | RAM network inhibition [7] 4.54%

CCN(CCCNS(=O)(=O)c1ccc2c(c1)CCN2C(C)=O)c1cccc(C)c1
inactive: growth inhibition [1] -4.96% | growth inhibition [2] 9.51% | viability increase [3] -2.74% | viability [4] 75.3% | viability [5] 82.5% | inhibition [6] 0.28% | RAM network inhibition [7] 4.1%

Cc1cc(NC(=O)C2CC(c3ccc(F)cc3)=NO2)no1 (centres undefined)
inactive: growth inhibition [1] -0.42% | growth inhibition [2] -0.655% | viability increase [3] -0.18% | viability [4] 101% | viability [5] 109% | inhibition [6] -0.08% | RAM network inhibition [7] 4.62%

CCN1C(=O)CS/C1=N\c1nccs1
inactive: growth inhibition [1] 1.12% | growth inhibition [2] 1.68% | viability increase [3] 0.86% | viability [4] 105% | viability [5] 105% | inhibition [6] 1.64% | RAM network inhibition [7] -1.23%

Cc1cc2ccccc2n1CCNC(=O)COc1ccccc1
inactive: growth inhibition [1] -3.44% | growth inhibition [2] 11.8% | viability increase [3] -0.8% | viability [4] 99.2% | viability [5] 94.2% | inhibition [6] 2.31% | RAM network inhibition [7] 8.38%

CCCCCn1c(NC2CCCCC2)nc2c1c(=O)[nH]c(=O)n2C
inactive: growth inhibition [1] -15.8% | growth inhibition [2] -18.2% | viability increase [3] -3.48% | viability [4] 83.3% | viability [5] 86.1% | inhibition [6] 1.53% | RAM network inhibition [7] -0.84%

CC12CN3CC(C)(CN(C1)C3c1ccc(Br)cc1)C2=O (centres undefined)
inactive: growth inhibition [1] -1.9% | growth inhibition [2] 3.54% | viability increase [3] -2.12% | viability [4] 95.2% | viability [5] 96.9% | inhibition [6] 0.265% | RAM network inhibition [7] 0.82%

COC(=O)C(C(=O)OC)C(C(=O)OC)C(C(=O)OC)C(=O)OC
inactive: growth inhibition [1] -6.07% | growth inhibition [2] -6.78% | viability increase [3] -1.54% | viability [4] 97.2% | viability [5] 92.6% | inhibition [6] 0.42% | RAM network inhibition [7] -1.61%

COc1ccc(NC(=O)c2nc3nc(C)cc(C(F)F)n3n2)cc1OC
inactive: growth inhibition [1] -10.9% | growth inhibition [2] -6.71% | viability increase [3] 2.09% | viability [4] 108% | viability [5] 102% | inhibition [6] 0.885% | RAM network inhibition [7] 1.05%

O=C(c1cc(-c2cccs2)on1)N1CCCc2ccccc21
inactive: growth inhibition [1] -2.66% | growth inhibition [2] -4.53% | viability increase [3] -3.09% | viability [4] 103% | viability [5] 103% | inhibition [6] 2.58% | RAM network inhibition [7] -0.52%

O=C(Cn1c(=O)sc2ccccc21)N1CCOCC1
inactive: growth inhibition [1] -1.21% | growth inhibition [2] -4.46% | viability increase [3] -1.06% | viability [4] 95.5% | viability [5] 102% | inhibition [6] 0.485% | RAM network inhibition [7] 0.67%

Cc1cc(Cl)ccc1NC(=O)CSc1nnc(-c2ccncc2)n1Cc1ccco1
inactive: growth inhibition [1] 5.41% | growth inhibition [2] 25% | viability increase [3] 0.37% | viability [4] 92.5% | viability [5] 93.9% | inhibition [6] 1% | RAM network inhibition [7] 3.58%

COC(=O)c1cccnc1-n1c(=O)c2cccnc2n(Cc2cccc(OC)c2)c1=O
inactive: growth inhibition [1] -13.7% | growth inhibition [2] 4.94% | viability increase [3] -3.24% | viability [4] 101% | viability [5] 92.7% | inhibition [6] 0.47% | RAM network inhibition [7] -1.41%

CC(Oc1ccccc1F)C(=O)NCCN1CCCCC1 (centres undefined)
inactive: growth inhibition [1] -9.04% | growth inhibition [2] -8.32% | viability increase [3] -0.4% | viability [4] 91.9% | viability [5] 93.6% | inhibition [6] 0.865% | RAM network inhibition [7] 3.01%

CNC(=O)c1c[nH]n2c(=O)c(Cc3ccccc3F)c(C)nc12
inactive: growth inhibition [1] -2.95% | growth inhibition [2] -3.94% | viability increase [3] -0.89% | viability [4] 87.7% | viability [5] 91.6% | inhibition [6] 1.17% | RAM network inhibition [7] 3.18%

CC(=O)c1cc(Cc2csc(C(C)=O)c2)cs1
inactive: growth inhibition [1] -9.93% | growth inhibition [2] -5.34% | viability increase [3] -2.14% | viability [4] 100% | viability [5] 100% | inhibition [6] 1.38% | RAM network inhibition [7] 3.88%

Cc1nn(-c2ccccc2)c2sc(C(=O)OCN3C(=O)c4ccccc4C3=O)cc12
inactive: growth inhibition [1] -8.01% | growth inhibition [2] -6.25% | viability increase [3] -3.32% | viability [4] 83.6% | viability [5] 85.2% | inhibition [6] 2.55% | RAM network inhibition [7] 4.24%

O=C(COC(=O)C(O)c1ccccc1)c1ccc2c(c1)OCCO2 (centres undefined)
inactive: growth inhibition [1] -4.38% | growth inhibition [2] -9.29% | viability increase [3] -0.39% | viability [4] 97.1% | viability [5] 106% | inhibition [6] 1.27% | RAM network inhibition [7] 4.89%

O=C1N(O)C2(C=CCCC2)/C(=N\O)C12CCCCC2 (centres undefined)
inactive: growth inhibition [1] -11.1% | growth inhibition [2] -1.67% | viability increase [3] -2.64% | viability [4] 90.1% | viability [5] 100% | inhibition [6] -0.15% | RAM network inhibition [7] 1.27%

C=CCNC(=O)c1ccc(C)cc1Cl
inactive: growth inhibition [1] -13.3% | growth inhibition [2] -2.44% | viability increase [3] -0.26% | viability [4] 95.5% | viability [5] 94.5% | inhibition [6] 1.02% | RAM network inhibition [7] 1.37%

CCc1nc(SCC(=O)c2ccc(C)c(C)c2)n[nH]1
inactive: growth inhibition [1] -9.29% | growth inhibition [2] 4.11% | viability increase [3] 2.14% | viability [4] 102% | viability [5] 104% | inhibition [6] 0.56% | RAM network inhibition [7] 6.63%

Cc1cc(C)n2nc(S(=O)(=O)NCCc3ccccc3)nc2n1
inactive: growth inhibition [1] -6.26% | growth inhibition [2] -8.79% | viability increase [3] -0.6% | viability [4] 111% | viability [5] 100% | inhibition [6] 2.72% | RAM network inhibition [7] 1.3%

CCOC(=O)c1c(C)n(C)c2ccc(OCC(O)CN(CC)CC)cc12 (centres undefined)
inactive: growth inhibition [1] -9.63% | growth inhibition [2] -1.99% | viability increase [3] -4.23% | viability [4] 77.6% | viability [5] 81.5% | inhibition [6] 1.71% | RAM network inhibition [7] -0.57%

CCOC(=O)CCc1n[nH]c(=O)[nH]c1=O
inactive: growth inhibition [1] -3.33% | growth inhibition [2] 5.9% | viability increase [3] -0.23% | viability [4] 102% | viability [5] 104% | inhibition [6] 1.46% | RAM network inhibition [7] 0%

Source: PubChem BioAssay
